The values that follow come from ChEMBL document CHEMBL1156563, “Synthesis and antiproliferative evaluation of amide-containing flavone and isoflavone derivatives” (Bioorg Med Chem, 2008).

A short description of assay [1]: Cell cycle arrest in human NPC-TW01 cells assessed as accumulation at S phase at 30 uM after 96 hrs by flow cytometry. In kind it is functional, cell-based. In outline:
(§1)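 Time course in exponentially growing cells at two concentrations, sampled at the indicated times. Controls were kept in complete medium with 0.3% DMSO for the same periods. Cells were fixed, RNase-treated and stained. DNA content was read on a FACScan flow cytometer, and the percentage of cells in sub-G1, G0/G1, S and G2/M was determined.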

Assay [2] in a line: Cell cycle arrest in human NPC-TW01 cells assessed as accumulation at G2/M phase at 30 uM after 24 hrs by flow cytometry. Format: functional, cell-based. In outline: as §1
The nature of assay [3]: Cell cycle arrest in human NPC-TW01 cells assessed as accumulation at G2/M phase at 30 uM after 72 hrs by flow cytometry. In kind it is functional, cell-based. In outline:
as §1

Assay [4] can be described thus: Cell cycle arrest in human NPC-TW01 cells assessed as accumulation at S phase at 60 uM after 96 hrs by flow cytometry. In kind it is functional, cell-based. An outline of the steps: as §1
Assay [5] in a line: Cell cycle arrest in human NPC-TW01 cells assessed as accumulation at G2/M phase at 30 uM after 48 hrs by flow cytometry. Format: functional, cell-based. An outline of the steps:
as §1

Assay [6] is described as follows: Cell cycle arrest in human NPC-TW01 cells assessed as accumulation at sub-G1 phase at 60 uM after 48 hrs by flow cytometry. Format: functional, cell-based. An outline of the steps: as §1
The nature of assay [7]: Cell cycle arrest in human NPC-TW01 cells assessed as accumulation at S phase at 10.5 uM after 72 hrs by flow cytometry. In kind it is functional, cell-based. In outline:
(§2)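 Exponentially growing cells were treated for 72 h. Controls received complete medium with 0.5% DMSO for 72 h. Cells were fixed, incubated with RNase and stained. DNA content was measured on a FACScan flow cytometer, and the percentage of cells in each cell-cycle phase was determined.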

Assay [8] in a line: Cell cycle arrest in human NPC-TW01 cells assessed as accumulation at G0/G1 phase at 60 uM after 48 hrs by flow cytometry. In kind it is functional, cell-based. In outline:
as §1

The nature of assay [9]: Cell cycle arrest in human NPC-TW01 cells assessed as accumulation at S phase at 30 uM after 24 hrs by flow cytometry. Format: functional, cell-based. In outline: as §1
The nature of assay [10]: Cell cycle arrest in human NPC-TW01 cells assessed as accumulation at sub-G1 phase at 30 uM after 48 hrs by flow cytometry. Format: functional, cell-based. An outline of the steps:
as §1

A short description of assay [11]: Cell cycle arrest in human NPC-TW01 cells assessed as accumulation at G0/G1 phase at 30 uM after 48 hrs by flow cytometry. In kind it is functional, cell-based. In outline: as §1
For another assay, the system named is NCI-H661. The experiment in a line: Antiproliferative activity against human NCI-H661 cells after 72 hrs by MTT assay. Format: functional. The conditions noted are these: NCI-H661, 72 h. In outline: (§3)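 Cells were exposed to a range of concentrations for 72 h. Compounds came from 20 mM stocks in 100% DMSO. Cells were then given MEM with 0.4 mg/mL MTT for 2 h, and formazan was read at 570 nm. GI50 was taken from percentage conversion relative to mock-treated controls and reported as mean SD of three independent experiments.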

The subject of another assay is MT2. The experiment in a line: Antiproliferative activity against human MT2 cells after 72 hrs by MTT assay. The conditions noted are these: MT2, 72 h. Format: functional. In outline:
as §3

Assay [12] is described as follows: Cell cycle arrest in human NPC-TW01 cells assessed as accumulation at sub-G1 phase at 60 uM after 24 hrs by flow cytometry. In kind it is functional, cell-based. In outline: as §1
The nature of assay [13]: Cell cycle arrest in human NPC-TW01 cells assessed as accumulation at G0/G1 phase at 60 uM after 24 hrs by flow cytometry. In kind it is functional, cell-based. In outline: as §1
The nature of assay [14]: Cell cycle arrest in human NPC-TW01 cells assessed as accumulation at G2/M phase at 10.5 uM after 72 hrs by flow cytometry. In kind it is functional, cell-based. In outline:
as §2

Assay [15] can be described thus: Cell cycle arrest in human NPC-TW01 cells assessed as accumulation at sub-G1 phase at 60 uM after 96 hrs by flow cytometry. Format: functional, cell-based. An outline of the steps: as §1
Assay [16] in a line: Cell cycle arrest in human NPC-TW01 cells assessed as accumulation at G0/G1 phase at 60 uM after 72 hrs by flow cytometry. Format: functional, cell-based. An outline of the steps: as §1
Assay [17] can be described thus: Cell cycle arrest in human NPC-TW01 cells assessed as accumulation at G2/M phase at 60 uM after 72 hrs by flow cytometry. Format: functional, cell-based. In outline:
as §1

A short description of assay [18]: Cell cycle arrest in human NPC-TW01 cells assessed as accumulation at G0/G1 phase at 60 uM after 96 hrs by flow cytometry. Format: functional, cell-based. In outline: as §1
The nature of assay [19]: Cell cycle arrest in human NPC-TW01 cells assessed as accumulation at G0/G1 phase at 30 uM after 24 hrs by flow cytometry. In kind it is functional, cell-based. In outline:
as §1

Assay [20] is described as follows: Cell cycle arrest in human NPC-TW01 cells assessed as accumulation at S phase at 30 uM after 72 hrs by flow cytometry. In kind it is functional, cell-based. In outline:
as §1

Assay [21] in a line: Cell cycle arrest in human NPC-TW01 cells assessed as accumulation at sub-G1 phase at 30 uM after 24 hrs by flow cytometry. Format: functional, cell-based. In outline: as §1
The nature of assay [22]: Cell cycle arrest in human NPC-TW01 cells assessed as accumulation at sub-G1 phase at 60 uM after 72 hrs by flow cytometry. In kind it is functional, cell-based. In outline: as §1
Assay [23] in a line: Cell cycle arrest in human NPC-TW01 cells assessed as accumulation at S phase at 60 uM after 48 hrs by flow cytometry. In kind it is functional, cell-based. In outline:
as §1

The nature of assay [24]: Cell cycle arrest in human NPC-TW01 cells assessed as accumulation at S phase at 30 uM after 48 hrs by flow cytometry. Format: functional, cell-based. In outline:
as §1

The nature of assay [25]: Cell cycle arrest in human NPC-TW01 cells assessed as accumulation at sub-G1 phase at 30 uM after 72 hrs by flow cytometry. In kind it is functional, cell-based. In outline: as §1
The nature of assay [26]: Cell cycle arrest in human NPC-TW01 cells assessed as accumulation at G0/G1 phase at 30 uM after 96 hrs by flow cytometry. Format: functional, cell-based. In outline:
as §1

Assay [27] can be described thus: Cell cycle arrest in human NPC-TW01 cells assessed as accumulation at G2/M phase at 60 uM after 96 hrs by flow cytometry. Format: functional, cell-based. An outline of the steps:
as §1

A short description of assay [28]: Antiproliferative activity against human NPC-TW01 cells after 72 hrs by MTT assay. Format: functional. The conditions noted are these: NPC-TW01, 72 h. In outline:
as §3

A short description of assay [29]: Cell cycle arrest in human NPC-TW01 cells assessed as accumulation at G2/M phase at 30 uM after 96 hrs by flow cytometry. In kind it is functional, cell-based. An outline of the steps: as §1
Assay [30] can be described thus: Cell cycle arrest in human NPC-TW01 cells assessed as accumulation at G0/G1 phase at 30 uM after 72 hrs by flow cytometry. In kind it is functional, cell-based. An outline of the steps: as §1
Assay [31] can be described thus: Cell cycle arrest in human NPC-TW01 cells assessed as accumulation at S phase at 60 uM after 72 hrs by flow cytometry. Format: functional, cell-based. In outline:
as §1

Assay [32] in a line: Cell cycle arrest in human NPC-TW01 cells assessed as accumulation at G2/M phase at 60 uM after 48 hrs by flow cytometry. Format: functional, cell-based. An outline of the steps: as §1
Assay [33] is described as follows: Cell cycle arrest in human NPC-TW01 cells assessed as accumulation at sub-G1 phase at 10.5 uM after 72 hrs by flow cytometry. In kind it is functional, cell-based. An outline of the steps:
as §2

Assay [34] is described as follows: Cell cycle arrest in human NPC-TW01 cells assessed as accumulation at S phase at 60 uM after 24 hrs by flow cytometry. Format: functional, cell-based. An outline of the steps: as §1
The nature of assay [35]: Cell cycle arrest in human NPC-TW01 cells assessed as accumulation at G2/M phase at 60 uM after 24 hrs by flow cytometry. Format: functional, cell-based. In outline:
as §1

Assay [36] is described as follows: Cell cycle arrest in human NPC-TW01 cells assessed as accumulation at sub-G1 phase at 30 uM after 96 hrs by flow cytometry. In kind it is functional, cell-based. In outline:
as §1

Assay [37] is described as follows: Cell cycle arrest in human NPC-TW01 cells assessed as accumulation at S phase at 6.0 uM after 72 hrs by flow cytometry. Format: functional, cell-based. In outline:
as §2

The nature of assay [38]: Cell cycle arrest in human NPC-TW01 cells assessed as accumulation at G0/G1 phase at 6.0 uM after 72 hrs by flow cytometry. Format: functional, cell-based. In outline: as §2
Assay [39] can be described thus: Cell cycle arrest in human NPC-TW01 cells assessed as accumulation at G2/M phase at 6.0 uM after 72 hrs by flow cytometry. Format: functional, cell-based. In outline:
as §2

Assay [40] can be described thus: Cell cycle arrest in human NPC-TW01 cells assessed as accumulation at sub-G1 phase at 6.0 uM after 72 hrs by flow cytometry. Format: functional, cell-based. In outline:
as §2

Regarding `O=C(COc1ccc2oc(-c3ccccc3)cc(=O)c2c1)Nc1ccc(F)cc1`, the Activity was 15.1% in [1]; 17% in assay [2]; 9.47% in assay [3]; 12.8% in [4]; 13.4% in assay [5]; 2.87% in [6]. For the same molecule, the Activity is 13.6% in assay [7]; 68.3% in [8]; 27.6% in [9]; 2.59% in assay [10]; 59.8% in [11]; 2.27% in assay [12]. Moreover, the Activity in assay [13] was determined as 51.5%; in assay [14], 5.2%; in [15], 12.7%; in assay [16] it was 73.7%; in assay [17] it was 6.64%; in assay [18], 66.7%. Also, the Activity amounted to 52% in assay [19]; 14.7% in assay [20]; 3.45% in assay [21]; 4.5% in [22]; 18.4% in assay [23]; 24.2% in assay [24]. For the same molecule, the Activity in [25] was determined as 4.79%; in assay [26] it was 70.7%; in assay [27], 7.78%; in assay [29], 8.6%; in assay [30] it was 71%; in assay [31], 15.7%. Further, the Activity in assay [32] stood at 10.5%; in [33], 4%; in assay [34], 26.4%; in assay [35], 19.8%; in assay [36], 5.62%. Also, the GI50 in the assay with NCI-H661 worked out at 1.47 µM; in the assay with MT2, 0.47 µM; in [28] it was 0.74 µM.
With `O=c1cc(-c2ccccc2)oc2ccc(OC/C(=N\O)c3ccc(F)cc3)cc12`, the Activity in assay [37] was determined as 33.2%; in [38] it was 22.3%; in assay [39], 42.8%; in [40], 1.7%.
Take `O=C(COc1ccc2oc(-c3ccccc3)cc(=O)c2c1)Nc1ccc(-c2ccccc2)cc1`: the GI50 was 9.71 µM with NCI-H661, above 10 µM with MT2 and 0.64 µM in assay [28].
The matching figures for `O=C(COc1c(-c2ccccc2)oc2ccccc2c1=O)Nc1ccc2ccccc2c1`: 6.5 µM, above 10 µM and 6.52 µM.
Consider `COc1ccc(NC(=O)COc2ccc3oc(-c4ccccc4)cc(=O)c3c2)cc1`, for which the Activity in assay [7] stood at 13.6%; in [14], 5.3%; in assay [33] it was 3.3%. Also, the GI50 in the assay with NCI-H661 was 0.84 µM; in the assay on MT2, 3.01 µM; in assay [28], 0.71 µM.
`O=C(COc1ccc2c(=O)c(-c3ccccc3)coc2c1)Nc1ccc(-c2ccccc2)cc1`: the GI50 in the assay with NCI-H661 is above 10 µM; in the assay on MT2, above 10 µM; in [28] it was 1.75 µM.
Take `O=C(COc1ccc2c(=O)c(-c3ccccc3)coc2c1)Nc1ccccc1`: the GI50 (with NCI-H661; with MT2; in assay [28]) was above 10 µM throughout.
As to `O=C(COc1ccc2c(=O)cc(-c3ccccc3)oc2c1)Nc1ccc(F)cc1`, the GI50 in the assay on NCI-H661 is 5.77 µM; in the assay on MT2 it was 6.41 µM; in assay [28], above 10 µM.
The matching figures for `O=C(COc1ccc2c(=O)cc(-c3ccccc3)oc2c1)Nc1ccc2ccccc2c1`: above 10 µM, above 10 µM and above 10 µM.
With `COc1ccc(NC(=O)COc2ccc3c(=O)cc(-c4ccccc4)oc3c2)cc1`, the 50% growth inhibitory concentration (GI50) in the assay on NCI-H661 stood at 5.5 µM; with MT2 it was 6.7 µM; in assay [28] it was 5.97 µM.
For the molecule `COc1ccc(NC(=O)COc2ccc3c(=O)c(-c4ccccc4)coc3c2)cc1`, the GI50 in the assay with NCI-H661 was determined as 9.53 µM; in the assay with MT2, 4.55 µM; in [28] it was 6.7 µM.
